Experimental data from different studies.
Compare with care: the assays were run in different laboratories.
Target: Serine/threonine-protein kinase tousled-like 2 (TLK2, Homo sapiens, UniProt Q86UE8)

Structure (SMILES)	test	setting	remaining binding [%]
F[C@@H]1CCN(c2nccc(-c3cnn4ncccc34)n2)C1	binding	1 µM	100
C[C@@H](c1ccc(-n2cnc3c(N)ncnc32)cc1)N1CCc2nn(C)c(Cc3ccccc3)c2C1=O	binding, competition with immobilised ligand	0.1 µM	99
CNC(=O)Nc1ccc2c(c1)[C@@]1(CC2)OC(=O)N(CC(=O)N(Cc2ccc(F)cc2)[C@@H](C)C(F)(F)F)C1=O	cell-free assay, competition with immobilised ligand	1 µM	100
Nc1ncc2c(n1)-c1c([nH]c3ccc(C#CC4CC4)cc13)CCCC2	binding, competition with immobilised ligand	1 µM	100
COc1cnc(Nc2cccc(S(N)(=O)=O)c2)nc1N1CCN(c2ccccc2)CC1	binding, competition with immobilised ligand	1 µM	96
C[C@@H]1CCN(c2nccc(-c3cnn4ncccc34)n2)C1	binding	1 µM	100
O=C(N[C@H]1CCCCC/C=C\C2C[C@@]2(C(=O)O)NC(=O)[C@@H]2C[C@@H](Oc3ccncc3)CN2C1=O)OC1CCCC1 (stereo partly drawn)	cell-free assay, competition with immobilised ligand	1 µM	100
O=C(Nc1c[nH]nc1C(=O)NC1CCNCC1)c1cc(F)cc(F)c1	binding, competition with immobilised ligand	1 µM	98
C=CC(=O)N1CCC(C(=O)NCC(=O)N2CCN(c3nc(-c4cnc(N)nc4C(F)F)nc(N4CCOCC4)n3)CC2)CC1	binding, competition with immobilised ligand	1 µM	100
N[C@H]1CCN(c2nccc(-c3cnn4ncccc34)n2)C1	binding	1 µM	100
Cc1nc(Cc2cccc(C(F)(F)F)c2)sc1-c1ccc(C(N)=O)nc1	cell-free assay, competition with immobilised ligand	1 µM	82
CN(C)c1ncc(F)c(-c2cnn3ncccc23)n1	binding	1 µM	100
CC1=C(C#N)[C@@H](c2ccc3[nH]nc(C)c3c2)C(C#N)=C(c2ccc(Cl)cc2)N1	cell-free assay, competition with immobilised ligand	1 µM	100
O=C(c1ccc(Nc2ncc(Cl)c(-c3cc4ccccc4s3)n2)cc1)N1CCC(N2CCCC2)CC1	binding, competition with immobilised ligand	1 µM	26
N#CC1(c2ccccn2)CCN(Cc2cc(C(=O)N3CCCC3)c(=O)n3ccccc23)CC1	cell-free assay, competition with immobilised ligand	1 µM	100
CCN1CCN(Cc2ccc(C(=O)Nc3ccc(C)c(Oc4ccc5c(c4)CC(=O)N5)c3)cc2C(F)(F)F)CC1	binding, competition with immobilised ligand	1 µM	94
CN(c1nccc(-c2cnn3ncccc23)n1)C1CC1	binding	1 µM	100
O=C(NCCCN1CCOCC1)c1ccc(Nc2nccc(-c3cc4ccccc4s3)n2)cc1	binding, competition with immobilised ligand	1 µM	64
CN(C)c1nccc(-c2cnn3ncccc23)n1	binding	1 µM	100
O=C(Nc1cccnn1)N1CCC(=Cc2cccc(Oc3ccc(C(F)(F)F)cn3)c2)CC1	cell-free assay, competition with immobilised ligand	1 µM	100
O=C(c1ccc(Nc2ncc(Cl)c(-c3ccc(Cl)s3)n2)cc1)N1CCC(N2CCCC2)CC1	binding, competition with immobilised ligand	1 µM	29
